# Sampled rows, rich in hits. Any-hit rate of the full collection: about 3.5%.
# MrgX1 antagonist = blocks BAM8-22 activation of human MrgX1 receptor | MRGX1-HEK293 calcium flux, Fluo-4, BAM8-22 antagonism; active compounds read low | B-score at 10 µM | actives 1.3% (n = 310,000) | AID 588676;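 active = calcium-response B-score plate-corrected more than 3 library SD below zero, starting fluorescence within 5 deviations, no agonist response on first addition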;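 also: peak minus trough fluorescence over baseline after final BAM8-22 challenge near maximal dose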
# Target sequence (Q96LB2 whole entry, looked up): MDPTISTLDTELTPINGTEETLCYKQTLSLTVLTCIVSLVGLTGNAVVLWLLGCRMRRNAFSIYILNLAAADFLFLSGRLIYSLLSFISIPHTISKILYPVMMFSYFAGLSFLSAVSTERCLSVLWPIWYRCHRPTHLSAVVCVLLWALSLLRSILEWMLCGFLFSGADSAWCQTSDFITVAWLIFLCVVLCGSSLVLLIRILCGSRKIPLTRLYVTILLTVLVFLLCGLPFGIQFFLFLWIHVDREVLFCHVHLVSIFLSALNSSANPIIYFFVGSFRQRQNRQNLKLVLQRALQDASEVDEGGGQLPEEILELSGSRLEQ
# MrgX1 PAM = allosterically activates human MrgX1 receptor signaling; Q96LB2; MrgX1-HEK293, Fluo-4 calcium flux, FDSS; active compounds read high; B-score at 10 µM; actives 0.63% (n = 310,000);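 active = plate-corrected calcium response at least 3 library SD above typical, normal starting fluorescence, not activating the receptor alone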;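 also: compound read alongside a low EC10 to EC30 dose of BAM8-22 agonist; peak minus trough fluorescence over baseline measured at the second addition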
# RGS4 act = potentiators or activators of RGS4; AID 463111; B-score at 10 µM; HEK293 M3R/inducible RGS4, carbachol calcium flux Fluo4; active compounds read low; actives 0.92% (n = 310,000);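 active = B-score of the integrated calcium signal more than 4 SD below the library mean, with starting fluorescence not abnormally high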;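 also: negative B-score means reduced calcium response which marks RGS4 activation or potentiation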
#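 Assay system: Inducible-RGS4 HEK293 cells carrying M3 receptor | Schedule: Compound preincubation 20 min at room temperature before agonist | Signal: Kinetic calcium fluorescence imaging with Fluo4-AM dye, 2 µM | Read-out basis: B score from integrated fluorescence ratio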
# MrgX1 ag = activates human MrgX1 receptor signaling; MrgX1-HEK293 cells, Fluo-4 calcium fluorescence, agonist mode; active compounds read high; B-score at 10 µM; actives 0.44% (n = 310,000); AID 588627;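 active = calcium response B-score plate-corrected fluorescence ratio at least 3 library SD, with starting fluorescence B-score inside 5 SD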
#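 System: HEK293 cells stably expressing human MrgX1 receptor; Dosing: test compound in the initial addition of three; Schedule: overnight plating, then 30 min 37 °C plus 30 min room-temperature dye loading; Detection: kinetic calcium dye fluorescence, Fluo-4 NW; Controls: per-plate positive and negative controls for Z′ factor.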
# RGS4 block = inhibitors of human RGS4. HEK293 M3R/RGS4 inducible, Fluo-4 calcium flux; active compounds read high; triggered by carbachol at its EC20. B-score at 10 µM. actives 0.45% (n = 310,000). AID 463165;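 active = B-score, a plate-corrected calcium signal, over three deviations above library mean, with baseline fluorescence within five deviations of library mean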;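 also: RGS4 expression induced by doxycycline in cells with stable M3 receptor; B-score is computed from the integrated fluorescence ratio over baseline after carbachol; higher B-score means a larger calcium signal and so more RGS4 inhibition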
# * marks the source's active call; other numbers are inactive results; i = inactive; nt = not tested or not shown.
SMILES,MrgX1 antagonist,MrgX1 PAM,RGS4 act,MrgX1 ag,RGS4 block
O=[N+]([O-])c1ccc(N/N=C/C=C/c2ccco2)cc1,-10*,i,-7.4*,i,i
CC1(C)CC(=O)C([N+](=O)[O-])=C(NCCCC(=O)O)C1,-5.4*,i,i,i,i
CN1C/C(=C\c2ccc(N3CCOCC3)cc2)C(=O)/C(=C/c2ccc(N3CCOCC3)cc2)C1,i,i,i,i,i
Cc1ccc(OCC(=O)NNC(=S)NC(=O)C2CCCCC2)c(C)c1,i,i,-7.1*,48*,i
Cc1cc(C(=O)O)ccc1-c1ccc(/C=C2\SC(=O)N(CC(=O)Nc3ccc4c(c3)OCO4)C2=O)o1,i,i,i,i,i
Cc1coc2c(C)c3oc(=O)c(CCC(=O)NCCN4CCOCC4)c(C)c3cc12,i,i,-7*,i,i
COc1ccc(CCNC(=O)Cn2c(=O)n(CCCC(=O)NCc3ccco3)c(=O)c3sccc32)cc1OC,i,6.4*,i,i,i
COc1ccc(-c2nc3ccccc3nc2-c2ccc(OC)cc2)cc1,i,i,-7*,i,i
CCc1ccccc1NC(=O)CSc1nc(-c2ccccc2)nn1C(=O)c1cccc([N+](=O)[O-])c1,i,i,i,i,i
CN1CCCC(OC(=O)c2cccc(Br)c2)C1 (configuration not stated),i,i,i,i,i
Cc1ccc(C(=O)c2c(C)oc3c2C(=O)C(=O)c2ccccc2-3)cc1,i,i,-7.5*,i,i
COc1ccc(-c2cc(-c3ccccc3)nc(Cl)n2)cc1OC,i,i,-7*,i,i
O=[N+]([O-])c1cnc(Sc2ccncn2)s1,i,i,-9.8*,i,i
O=C1/C(=C/c2ccccc2O)SC(=S)N1Cc1cccnc1,i,i,i,i,i
Cc1ccccc1CN1C(=O)CS/C1=N/N=C/c1ccco1,i,7.2*,i,i,i
O=C(CCS(=O)(=O)c1ccccc1)NC1CCCCC1,i,i,i,i,i
Cc1ccc(C)c(-n2c3nc(=O)[nH]c(=O)c-3cc3cc([N+](=O)[O-])ccc32)c1,i,i,nt,34*,nt
COC(=O)[C@@H](NCc1cccc(CN[C@H](C(=O)OC)c2ccccc2)c1)c1ccccc1,i,i,i,i,i
O=C(CSc1nc2ccccc2c(=O)n1-c1ccc(F)cc1F)c1c[nH]c2ccccc12,-5.1*,i,i,i,i
CSc1cccc(NC(=S)NC(=O)c2cccnc2)c1,i,i,i,i,i
c1ccc(-n2nnnc2Cc2nnnn2-c2ccccc2)cc1,i,i,i,i,i
O=C(COC(=O)c1ccccn1)c1ccc([N+](=O)[O-])cc1,i,i,i,i,i
O=C(/C=C/c1ccccc1)CC(O)(c1ccccc1)C(F)(F)F (configuration not stated),i,i,-10*,i,i
O=C1/C(=C/C=C/c2ccco2)SC(=S)N1c1ccc(O)cc1,i,16*,i,i,i
S=C(NCCc1ccccc1)Nc1ccc(Cl)cc1,i,i,i,i,i
SMILES,MrgX1 antagonist,MrgX1 PAM,RGS4 act,MrgX1 ag,RGS4 block
CCOc1c(Br)cc(CNc2ccc3c(c2)OCCO3)cc1OC,i,i,i,i,i
CCC(C)[C@H](NC(=O)N1CCCCCC1)C(=O)OC (some centres not stated),i,i,i,i,i
Cc1ccsc1CN(C)CC(=O)Nc1ccc([N+](=O)[O-])cc1Cl,i,i,-8.5*,i,i
CC(=O)c1ccc(N=C2C(=O)Nc3ccccc32)cc1,i,i,i,29*,i
Cc1cc(-n2c(C)cc(C(=O)CN3C(=O)NC4(CCCC4)C3=O)c2C)no1,i,i,i,i,i
CCCN(CC(=O)Nc1ccccc1C)C(=O)c1ccc(C)c(S(=O)(=O)N2CCCCC2)c1,-5.4*,i,i,i,i

# Compound activity (PubChem BioAssay)
